Test results as given in ChEMBL document CHEMBL4425130, “Macrocyclic Prodrugs of a Selective Nonpeptidic Direct Thrombin Inhibitor Display High Permeability, Efficient Bioconversion but Low Bioavailability” (J Med Chem, 2016).
Values after ≈ are worked out from the molar mass of the structure shown. Values belong to the compound of their own block, whether it stands above or below them.

What was measured:
Serine protease 1 = Serine protease 1 (Homo sapiens, UniProt P07477); experiment: Inhibition of human trypsin 1 using S-2222 as substrate preincubated for 300 secs followed by substrate addition measured after 40 mins
Chain of Serine protease 1 (P07477 whole entry): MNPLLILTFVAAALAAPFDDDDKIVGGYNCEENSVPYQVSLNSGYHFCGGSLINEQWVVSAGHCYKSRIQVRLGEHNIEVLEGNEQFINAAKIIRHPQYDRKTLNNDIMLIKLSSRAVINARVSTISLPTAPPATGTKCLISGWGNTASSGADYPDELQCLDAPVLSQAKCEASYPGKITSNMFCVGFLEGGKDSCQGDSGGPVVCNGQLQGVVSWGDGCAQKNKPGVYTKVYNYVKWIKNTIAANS
Summary of the method: (§1)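 Human proteases assayed at one substrate concentration with ten inhibitor concentrations at 37 °C, ≤1.3% DMSO, in an enzyme-specific Tris-HCl pH 7.4 buffer. Enzyme and inhibitor preincubated 300 s, then substrate added; absorbance read at 405 nm after 40 min. IC50 converted to Ki by IC50 = Ki(1+S/KM), using KM measured under assay conditions.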

Homo sapiens [1] = species: Homo sapiens; experiment: Selectivity ratio of Ki for human F9a to Ki for human alpha-thrombin
Coagulation factor IX = Coagulation factor IX (Homo sapiens, UniProt P00740); experiment: Inhibition of human F9a using pefachrome F9a as substrate preincubated for 300 secs followed by substrate addition measured after 40 mins
Chain of Coagulation factor IX (P00740 47-191 limits assumed): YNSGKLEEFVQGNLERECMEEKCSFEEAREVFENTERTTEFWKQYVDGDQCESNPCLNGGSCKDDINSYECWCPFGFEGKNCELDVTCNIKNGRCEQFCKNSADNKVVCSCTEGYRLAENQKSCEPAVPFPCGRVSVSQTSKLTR
Chain of Coagulation factor IX (P00740 227-461 limits assumed): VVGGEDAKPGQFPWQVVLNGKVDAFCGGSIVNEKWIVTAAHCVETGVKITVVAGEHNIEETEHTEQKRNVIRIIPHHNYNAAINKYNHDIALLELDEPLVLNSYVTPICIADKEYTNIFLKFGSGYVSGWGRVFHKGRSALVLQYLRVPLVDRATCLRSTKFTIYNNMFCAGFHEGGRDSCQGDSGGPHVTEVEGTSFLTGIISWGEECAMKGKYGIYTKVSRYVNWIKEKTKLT

Cytochrome P450 3A4 = Cytochrome P450 3A4 (Homo sapiens, UniProt P08684); experiment: Inhibition of human CYP3A4; assay type: ADME
Chain of Cytochrome P450 3A4 (P08684 whole entry): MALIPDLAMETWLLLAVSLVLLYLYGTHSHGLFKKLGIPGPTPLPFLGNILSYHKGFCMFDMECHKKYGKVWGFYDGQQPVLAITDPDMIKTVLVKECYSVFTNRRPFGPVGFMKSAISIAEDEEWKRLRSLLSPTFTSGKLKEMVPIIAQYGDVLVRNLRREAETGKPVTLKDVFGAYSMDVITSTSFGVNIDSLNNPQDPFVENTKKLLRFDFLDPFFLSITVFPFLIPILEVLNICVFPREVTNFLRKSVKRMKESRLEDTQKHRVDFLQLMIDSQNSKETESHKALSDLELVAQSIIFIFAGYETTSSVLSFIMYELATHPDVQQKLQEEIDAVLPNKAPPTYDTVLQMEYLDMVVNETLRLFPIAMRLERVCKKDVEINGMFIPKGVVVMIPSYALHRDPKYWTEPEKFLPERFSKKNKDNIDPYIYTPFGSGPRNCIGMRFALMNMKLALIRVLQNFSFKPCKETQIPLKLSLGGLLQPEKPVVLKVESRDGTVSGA

Plasminogen = Plasminogen (Homo sapiens, UniProt P00747); experiment: Inhibition of human plasmin using S-2366 as substrate preincubated for 300 secs followed by substrate addition measured after 40 mins; summary of the method: as §1
Chain of Plasminogen (P00747 97-580 limits assumed): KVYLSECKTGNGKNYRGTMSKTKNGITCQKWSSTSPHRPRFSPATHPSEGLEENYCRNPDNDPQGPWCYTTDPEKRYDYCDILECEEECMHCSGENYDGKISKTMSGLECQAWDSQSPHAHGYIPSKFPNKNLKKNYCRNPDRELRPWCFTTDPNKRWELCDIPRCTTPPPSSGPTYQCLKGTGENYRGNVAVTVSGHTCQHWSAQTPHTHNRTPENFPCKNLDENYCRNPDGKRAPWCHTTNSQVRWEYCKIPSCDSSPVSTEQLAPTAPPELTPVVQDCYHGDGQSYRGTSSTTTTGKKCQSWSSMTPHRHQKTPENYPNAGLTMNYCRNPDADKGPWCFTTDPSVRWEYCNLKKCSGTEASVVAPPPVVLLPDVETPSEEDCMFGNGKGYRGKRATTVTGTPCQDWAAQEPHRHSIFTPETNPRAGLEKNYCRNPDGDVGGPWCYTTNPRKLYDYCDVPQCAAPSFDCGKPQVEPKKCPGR
Chain of Plasminogen (P00747 581-810 limits assumed): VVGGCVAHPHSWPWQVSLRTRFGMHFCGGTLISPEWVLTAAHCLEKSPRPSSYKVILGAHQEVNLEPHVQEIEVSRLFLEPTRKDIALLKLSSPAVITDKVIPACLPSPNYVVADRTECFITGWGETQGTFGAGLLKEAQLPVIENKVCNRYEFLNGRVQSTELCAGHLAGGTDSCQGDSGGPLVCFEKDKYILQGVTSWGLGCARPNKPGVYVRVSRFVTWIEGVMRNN

Homo sapiens [2] = species: Homo sapiens; experiment: Selectivity ratio of Ki for human tissue factor/F7a to Ki for human alpha-thrombin
Prothrombin = Prothrombin (Homo sapiens, UniProt P00734); experiment: Inhibition of human alpha-thrombin using S-2366 as substrate after 40 mins
Homo sapiens [3] = species: Homo sapiens; experiment: Selectivity ratio of Ki for human plasmin to Ki for human alpha-thrombin
[4] = Intrinsic clearance in Sprague-Dawley rat liver microsomes at 1 umol/L after 7 to 30 mins by LC-MS/MS method; assay type: ADME, Microsome; conditions: read-out: CLH
Homo sapiens [5] = species: Homo sapiens; experiment: Selectivity ratio of Ki for human F10a to Ki for human alpha-thrombin
[6] = Inhibition of human tissue factor/F7a using spectrozyme as substrate preincubated for 300 secs followed by substrate addition measured after 40 mins; summary of the method: as §1
Coagulation factor XI = Coagulation factor XI (Homo sapiens, UniProt P03951); experiment: Inhibition of human F11a using S-2366 as substrate preincubated for 300 secs followed by substrate addition measured after 40 mins; summary of the method: as §1
Chain of Coagulation factor XI (P03951 19-387 limits assumed): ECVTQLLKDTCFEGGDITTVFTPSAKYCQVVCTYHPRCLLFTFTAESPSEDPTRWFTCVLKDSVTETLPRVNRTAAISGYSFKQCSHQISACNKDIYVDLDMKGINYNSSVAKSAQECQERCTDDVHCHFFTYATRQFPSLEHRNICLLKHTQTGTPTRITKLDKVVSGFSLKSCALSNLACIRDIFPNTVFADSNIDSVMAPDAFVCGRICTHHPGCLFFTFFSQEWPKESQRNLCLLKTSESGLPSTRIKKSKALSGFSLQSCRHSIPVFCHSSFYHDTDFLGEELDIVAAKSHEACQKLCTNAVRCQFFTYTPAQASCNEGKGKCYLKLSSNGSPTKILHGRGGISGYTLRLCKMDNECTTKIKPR
Chain of Coagulation factor XI (P03951 388-625 limits assumed): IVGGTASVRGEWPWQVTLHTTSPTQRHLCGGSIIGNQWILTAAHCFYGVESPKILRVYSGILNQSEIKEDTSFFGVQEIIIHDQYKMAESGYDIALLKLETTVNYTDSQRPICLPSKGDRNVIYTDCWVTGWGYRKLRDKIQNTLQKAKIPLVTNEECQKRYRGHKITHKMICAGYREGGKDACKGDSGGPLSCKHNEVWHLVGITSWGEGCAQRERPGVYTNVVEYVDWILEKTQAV

Rattus norvegicus = species: Rattus norvegicus; experiment: Antithrombotic activity in rat caval vein thrombosis model assessed as prevention of venous thrombosis; assay type: functional, organism-based
Coagulation factor X = Coagulation factor X (Homo sapiens, UniProt P00742); experiment: Inhibition of human F10a using S-2765 as substrate preincubated for 300 secs followed by substrate addition measured after 40 mins; summary of the method: as §1
Chain of Coagulation factor X (P00742 41-179 limits assumed): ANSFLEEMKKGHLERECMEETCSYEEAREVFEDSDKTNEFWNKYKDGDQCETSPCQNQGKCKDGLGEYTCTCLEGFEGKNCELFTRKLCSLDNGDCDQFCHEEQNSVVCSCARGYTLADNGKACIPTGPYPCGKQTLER
Chain of Coagulation factor X (P00742 235-488 limits assumed): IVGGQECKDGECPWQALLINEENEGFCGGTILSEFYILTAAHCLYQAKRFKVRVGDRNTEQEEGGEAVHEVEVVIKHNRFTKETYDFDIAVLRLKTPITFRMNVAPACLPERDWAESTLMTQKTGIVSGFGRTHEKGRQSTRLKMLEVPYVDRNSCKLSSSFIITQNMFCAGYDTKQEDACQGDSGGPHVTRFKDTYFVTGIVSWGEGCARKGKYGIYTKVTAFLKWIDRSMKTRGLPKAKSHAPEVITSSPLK

[7] = molecular target: Thrombin & trypsin (Homo sapiens) (UniProt P00734+P07477+P07478+P35030); experiment: Selectivity ratio of Ki for human trypsin 1 to Ki for human alpha-thrombin; assay type: protein assay
Plasma = experiment: Anticoagulant activity in human citrated plasma assessed as concentration required to double activated partial thromboplastin time after 3 mins by coagulation analyser; assay type: functional, cell-free; conditions: 0.05 h
Homo sapiens [8] = species: Homo sapiens; experiment: Selectivity ratio of Ki for human F11a to Ki for human alpha-thrombin
[9] = Drug level in rat hepatocytes treated with Methyl 3-(((3-(2-((5-Chloro-2-(((methoxycarbonyl)amino)-methyl)benzyl)amino)-2-oxoethyl)-4-methyl-2-oxo-5,6-dihydropyridin-1(2H)-yl)amino)methyl)benzoate assessed as esterase-mediated compound formation at 4 uM after 40 mins by ultraperformance liquid chromatographic method; assay type: ADME, cell-based; conditions: isolated protein
[10] = Cmax in Han Wistar rat at 1 umol/kg, po administered via gavage by LC-MS/MS method; assay type: ADME, organism-based; parameters: dose 1 umol/kg, route oral; conditions: in vivo
Summary of the method: (§2)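 Male Han Wistar rats, cannulated in the carotid artery for sampling and the jugular vein for i.v. dosing, one week before the study (two days before for intraduodenal dosing). Single doses: 0.5 µmol/kg i.v., or 1 µmol/kg by gavage or intraduodenally. Vehicles were 5% mannitol in water or DMA:TEG:water (1:1:1). Plasma sampled up to 24 h and analysed by LC-MS/MS. Non-compartmental analysis; means of n=3, with F from mean AUCinf.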

[11] = Prodrug conversion in human liver microsomes assessed as 3-((3-(2-(2-(Aminomethyl)-5-chlorobenzylamino)-2-oxoethyl)-4-methyl-2-oxo-5,6-dihydropyridin-1(2H)-ylamino)methyl)benzoic acid formation in absence of NADPH; assay type: ADME, Microsome
[12] = Prodrug conversion in rat hepatocytes assessed as esterase-mediated 3-((3-(2-(2-(Aminomethyl)-5-chlorobenzylamino)-2-oxoethyl)-4-methyl-2-oxo-5,6-dihydropyridin-1(2H)-ylamino)methyl)benzoic acid formation at 4 uM after 40 mins by ultraperformance liquid chromatographic method; assay type: ADME, cell-based
[13] = Apparent permeability across apical to basolateral side in human Caco2 cells at 10 uM after 45 to 120 mins by ultraperformance LC/MS/MS method; conditions: Caco-2
[14] = Prodrug conversion in human plasma assessed as esterase-mediated metabolite formation after 4 hrs; assay type: ADME, cell-free
[15] = AUCinfinity in Han Wistar rat assessed as 3-((3-(2-(2-(Aminomethyl)-5-chlorobenzylamino)-2-oxoethyl)-4-methyl-2-oxo-5,6-dihydropyridin-1(2H)-ylamino)methyl)benzoic acid formation at 1 umol/kg, po administered via gavage by LC-MS/MS method; assay type: ADME, organism-based; parameters: dose 1 umol/kg, time infinity, route oral; conditions: in vivo; summary of the method: as §2
physchem = conditions: 1-octanol/phosphate buffer, pH 7.4
[16] = Prodrug conversion in human liver microsomes assessed as 3-((3-(2-(2-(Aminomethyl)-5-chlorobenzylamino)-2-oxoethyl)-4-methyl-2-oxo-5,6-dihydropyridin-1(2H)-ylamino)methyl)benzoic acid formation in presence of NADPH; assay type: ADME, Microsome
[17] = Apparent terminal half life in Han Wistar rat at 1 umol/kg, po administered via gavage by LC-MS/MS method; assay type: ADME, organism-based; conditions: in vivo, read-out: betat1/2(app) (converted); summary of the method: as §2
[18] = Cmax in Han Wistar rat at 1 umol/kg administered intraduodenally by LC-MS/MS method; assay type: ADME; parameters: dose 1 umol/kg, route intraduodenal; conditions: in vivo; summary of the method: as §2
[19] = Prodrug conversion in human hepatocytes assessed as esterase-mediated formaldehyde formation at 4 uM after 40 mins by ultraperformance liquid chromatographic method; assay type: ADME, cell-based; conditions: isolated protein
Summary of the method: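 Cryopreserved human hepatocytes at 10^6 viable cells/mL, thawed and pre-warmed 10 min at 37 °C. Compound added from CH3CN stock at 4 µM final. Incubated 40 min, then quenched in cold CH3CN, with compound-free incubations as blanks. Metabolites assigned by LC-MS product ion spectra.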

[20] = Solubility of the compound in phosphate buffer at pH 7.4 at 25 degC after 24 hrs by ultraperformance LC/MS/MS method
[21] = AUCinfinity in Han Wistar rat assessed as 3-((3-(2-(2-(Aminomethyl)-5-chlorobenzylamino)-2-oxoethyl)-4-methyl-2-oxo-5,6-dihydropyridin-1(2H)-ylamino)methyl)benzoic acid formation at 1 umol/kg administered intraduodenally by LC-MS/MS method; assay type: ADME; parameters: dose 1 umol/kg, route intraduodenal, time infinity; conditions: in vivo, other; summary of the method: as §2
[22] = Efflux ratio of apparent permeability across basolateral to apical over apical to basolateral side in human Caco2 cells at 10 uM after 45 to 120 mins by ultraperformance LC/MS/MS method; conditions: Caco-2
[23] = Oral bioavailability in Han Wistar rat assessed as 3-((3-(2-(2-(Aminomethyl)-5-chlorobenzylamino)-2-oxoethyl)-4-methyl-2-oxo-5,6-dihydropyridin-1(2H)-ylamino)methyl)benzoic acid formation at 1 umol/kg administered via gavage by LC-MS/MS method; assay type: ADME, organism-based; conditions: in vivo; summary of the method: as §2
[24] = Apparent terminal half life in Han Wistar rat at 1 umol/kg administered intraduodenally by LC-MS/MS method; assay type: ADME; conditions: in vivo, read-out: betat1/2(app) (converted); summary of the method: as §2
[25] = Bioavailability in Han Wistar rat assessed as 3-((3-(2-(2-(Aminomethyl)-5-chlorobenzylamino)-2-oxoethyl)-4-methyl-2-oxo-5,6-dihydropyridin-1(2H)-ylamino)methyl)benzoic acid formation at 1 umol/kg administered intraduodenally by LC-MS/MS method; assay type: ADME, organism-based; conditions: in vivo, other; summary of the method: as §2

- Ki (Serine protease 1): > 5.4 µM
- Ratio Ki (Homo sapiens [1]): > 1000
- Ki (Coagulation factor IX): > 29 µM
- IC50 (Cytochrome P450 3A4): 13 µM
- Ki (Plasminogen): > 19 µM
- Ratio Ki (Homo sapiens [2]): > 1000
- Ki (Prothrombin): 0.0005 µM
- Ratio Ki (Homo sapiens [3]): > 1000
- microsomal CLint at 1 µM [4]: 150 µL/min/mg
- Ratio Ki (Homo sapiens [5]): > 1000
- Ki [6]: > 33 µM
- Ki (Coagulation factor XI): > 19 µM
- IC50 (Rattus norvegicus): 0.072 µM
- Ki (Coagulation factor X): > 17 µM
- Ratio Ki [7]: > 1000
- IC50 (Plasma): 0.68 µM
- Ratio Ki (Homo sapiens [8]): > 1000
SMILES: CC1=C(CC(=O)NCc2cc(Cl)ccc2CN)C(=O)N(NCc2ccccc2)CC1

- Drug metabolism [9]: Metabolite_Detected
SMILES: CC1=C(CC(=O)NCc2cc(Cl)ccc2CNC(=O)OC(C)(C)C)C(=O)N(NCc2cccc(C(=O)O)c2)CC1

- Ki (Serine protease 1): > 5.4 µM
- Cmax [10]: 11 nM
- Drug metabolism [11]: Metabolite_Detected
- Drug metabolism [12]: Metabolite_Detected
- Papp A→B at 10 µM [13]: 48 ×10⁻⁶ cm/s
- Drug metabolism [14]: Metabolite_Notdetected
- AUC [15]: 0.0127 µM·h
- logD at 3 h (physchem): 2.3
- Drug metabolism [16]: Metabolite_Detected
- half-life [17]: 67.2 min
- Ki (Prothrombin): 0.2 µM
- Cmax [18]: 108 nM
- Drug metabolism [19]: Metabolite_Detected
- solubility at 24 h [20]: 120 µM (≈ 63.2 µg/mL)
- AUC [21]: 0.0081 µM·h
- efflux ratio at 10 µM [22]: 5.6
- F [23]: 2.5%
- half-life [24]: 6.6 min
- F [25]: 1.6%
SMILES: CC1=C2CC(=O)NCc3cc(Cl)ccc3CNC(=O)OCOC(=O)c3cccc(c3)CNN(CC1)C2=O
